In ChEMBL document CHEMBL1158377, “Phenylpyrrole derivatives as neural and inducible nitric oxide synthase (nNOS and iNOS) inhibitors” (Eur J Med Chem, 2009) one finds inhibition and Activity data, which are given here for 26 molecules.

Active and inactive are the calls of the source. No cut-off for these calls is given here.

Test [1] concerns the target Nitric oxide synthase, inducible (Rattus norvegicus) (UniProt Q06518). Briefly: Inhibition of iNOS in LPS-treated Wistar rat lung tissue homogenate assessed as conversion of L-[3H]arginine to L-[3H]citrulline at 1 mM by liquid scintillation spectroscopy. In short, it runs like this: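 iNOS induced in Wistar rats by LPS 20 mg/Kg i.v.; lungs taken 8 h later, homogenized in ice-cold Tris-HCl pH 7.6 with protease inhibitors, then incubated with 10 mM EDTA to remove nNOS activity. Conversion of L-[3H]-arginine to L-[3H]-citrulline at 37 °C for 30 min with NADPH, compound 1 mM final; Dowex separation, scintillation counting.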

The target of test [2] is Nitric oxide synthase 1 (Rattus norvegicus) (UniProt P29476). Nature of the test: Inhibition of nNOS in Wistar rat striata tissue homogenate assessed as conversion of L-[3H]arginine to L-[3H]citrulline at 1 mM by liquid scintillation spectroscopy. In kind it is tissue-based. To be noted: Striatum. In short, it runs like this:
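Male Wistar rats killed by cervical dislocation; fresh striata homogenized in Tris-HCl pH 7.6 with protease inhibitors, spun 1000g 5 min. Supernatant incubated 30 min at 37 °C with 10 µM L-arginine plus 50 nM L-[3H]-arginine, CaCl2, BH4, FAD, NADPH 0.75 mM final; compound 1 mM final in DMSO. Dowex-50W separation; citrulline by scintillation; NADPH-omitted blank subtracted. Three experiments in triplicate, four striata each.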

The nature of test [3]: Binding affinity to CaCAM.
Test [4] addresses T1, Nitric oxide synthase, inducible (Mus musculus) (UniProt P29477).
T1 sequence (whole entry): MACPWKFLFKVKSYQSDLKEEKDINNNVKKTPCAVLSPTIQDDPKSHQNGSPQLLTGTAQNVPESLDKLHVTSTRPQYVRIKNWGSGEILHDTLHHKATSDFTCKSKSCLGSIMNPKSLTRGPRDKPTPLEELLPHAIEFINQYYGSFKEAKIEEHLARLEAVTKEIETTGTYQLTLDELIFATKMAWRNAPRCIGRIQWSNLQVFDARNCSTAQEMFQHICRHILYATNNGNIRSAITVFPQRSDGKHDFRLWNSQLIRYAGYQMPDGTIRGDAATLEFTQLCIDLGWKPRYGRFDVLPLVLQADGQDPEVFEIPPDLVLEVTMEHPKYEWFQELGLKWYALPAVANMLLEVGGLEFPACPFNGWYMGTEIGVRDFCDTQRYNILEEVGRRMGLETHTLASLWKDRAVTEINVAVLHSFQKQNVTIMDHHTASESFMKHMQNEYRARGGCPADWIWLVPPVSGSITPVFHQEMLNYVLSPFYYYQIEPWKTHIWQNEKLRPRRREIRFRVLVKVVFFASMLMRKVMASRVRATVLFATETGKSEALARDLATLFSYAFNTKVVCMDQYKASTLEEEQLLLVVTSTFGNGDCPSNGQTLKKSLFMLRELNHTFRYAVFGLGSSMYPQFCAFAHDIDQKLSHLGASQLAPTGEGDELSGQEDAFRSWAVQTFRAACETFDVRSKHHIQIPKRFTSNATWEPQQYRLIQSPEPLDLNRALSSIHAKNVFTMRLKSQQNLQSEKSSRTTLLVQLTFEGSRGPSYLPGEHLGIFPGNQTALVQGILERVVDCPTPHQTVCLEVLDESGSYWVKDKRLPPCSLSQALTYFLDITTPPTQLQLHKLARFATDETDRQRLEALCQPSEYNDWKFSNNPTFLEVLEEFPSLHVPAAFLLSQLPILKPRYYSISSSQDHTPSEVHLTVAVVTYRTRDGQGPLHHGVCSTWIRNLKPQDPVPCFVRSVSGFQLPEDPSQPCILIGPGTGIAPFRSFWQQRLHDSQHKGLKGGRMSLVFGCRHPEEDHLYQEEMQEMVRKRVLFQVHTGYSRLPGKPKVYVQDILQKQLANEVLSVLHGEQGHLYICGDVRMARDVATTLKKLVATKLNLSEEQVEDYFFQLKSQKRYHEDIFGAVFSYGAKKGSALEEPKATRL
Nature of the test: Inhibition of inducible mitochondrial NOS in stantia nigra isolated from MPTP-induced parkinson's disease C57/Bl6 mouse model assessed as L-[3H]citrulline per mg of protein at 20 mg/kg, b.w 1 hr before MPTP challenge after 32 hrs by liquid scintillation spectroscopy. In kind it is organism-based. Further details: dose 20 mg/kg. In short, it runs like this:
(§1)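 C57/Bl6 mice (22–28 g) given MPTP 15 mg/kg s.c. at 0, 2, 4, 6, 24, 26 and 28 h; single compound dose 20 mg/kg b.w. 1 h before first MPTP; controls got ethanol/saline vehicle. Killed 32 h after treatments; substantia nigra cytosol and mitochondria assayed by L-[3H]-citrulline formation, as pmol/mg protein/min. Seven experiments in triplicate, four SN each.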

The target of test [5] is T1, Nitric oxide synthase, inducible (Mus musculus). Nature of the test: Inhibition of cytosolic iNOS in stantia nigra isolated from MPTP-induced parkinson's disease C57/Bl6 mouse model assessed as L-[3H]citrulline per mg of protein at 20 mg/kg, b.w 1 hr before MPTP challenge after 32 hrs by liquid scintillation spectroscopy. It is filed as organism-based. Also noted: dose 20 mg/kg. In short, it runs like this: as §1

Test [6] addresses Nitric oxide synthase 1 (Mus musculus) (UniProt Q9Z0J4). Nature of the test: Inhibition of constitutive mitochondrial NOS in stantia nigra isolated from MPTP-induced parkinson's disease C57/Bl6 mouse model assessed as L-[3H]citrulline per mg of protein at 20 mg/kg, b.w 1 hr before MPTP challenge after 32 hrs by liquid scintillation spectroscopy. In kind it is organism-based. Further details: dose 20 mg/kg. In short, it runs like this: as §1

The target is the same in test [7]. Nature of the test: Inhibition of cytosolic nNOS in stantia nigra isolated from MPTP-induced parkinson's disease C57/Bl6 mouse model assessed as L-[3H]citrulline per mg of protein at 20 mg/kg, b.w 1 hr before MPTP challenge after 32 hrs by liquid scintillation spectroscopy. It is filed as organism-based. Also noted: dose 20 mg/kg. In short, it runs like this:
as §1

The target of test [8] is Nitric oxide synthase 1 (Homo sapiens) (UniProt P29475). Briefly: Inhibition of nNOS.

Sequence of Nitric oxide synthase 1 (Rattus norvegicus) (P29476 whole entry): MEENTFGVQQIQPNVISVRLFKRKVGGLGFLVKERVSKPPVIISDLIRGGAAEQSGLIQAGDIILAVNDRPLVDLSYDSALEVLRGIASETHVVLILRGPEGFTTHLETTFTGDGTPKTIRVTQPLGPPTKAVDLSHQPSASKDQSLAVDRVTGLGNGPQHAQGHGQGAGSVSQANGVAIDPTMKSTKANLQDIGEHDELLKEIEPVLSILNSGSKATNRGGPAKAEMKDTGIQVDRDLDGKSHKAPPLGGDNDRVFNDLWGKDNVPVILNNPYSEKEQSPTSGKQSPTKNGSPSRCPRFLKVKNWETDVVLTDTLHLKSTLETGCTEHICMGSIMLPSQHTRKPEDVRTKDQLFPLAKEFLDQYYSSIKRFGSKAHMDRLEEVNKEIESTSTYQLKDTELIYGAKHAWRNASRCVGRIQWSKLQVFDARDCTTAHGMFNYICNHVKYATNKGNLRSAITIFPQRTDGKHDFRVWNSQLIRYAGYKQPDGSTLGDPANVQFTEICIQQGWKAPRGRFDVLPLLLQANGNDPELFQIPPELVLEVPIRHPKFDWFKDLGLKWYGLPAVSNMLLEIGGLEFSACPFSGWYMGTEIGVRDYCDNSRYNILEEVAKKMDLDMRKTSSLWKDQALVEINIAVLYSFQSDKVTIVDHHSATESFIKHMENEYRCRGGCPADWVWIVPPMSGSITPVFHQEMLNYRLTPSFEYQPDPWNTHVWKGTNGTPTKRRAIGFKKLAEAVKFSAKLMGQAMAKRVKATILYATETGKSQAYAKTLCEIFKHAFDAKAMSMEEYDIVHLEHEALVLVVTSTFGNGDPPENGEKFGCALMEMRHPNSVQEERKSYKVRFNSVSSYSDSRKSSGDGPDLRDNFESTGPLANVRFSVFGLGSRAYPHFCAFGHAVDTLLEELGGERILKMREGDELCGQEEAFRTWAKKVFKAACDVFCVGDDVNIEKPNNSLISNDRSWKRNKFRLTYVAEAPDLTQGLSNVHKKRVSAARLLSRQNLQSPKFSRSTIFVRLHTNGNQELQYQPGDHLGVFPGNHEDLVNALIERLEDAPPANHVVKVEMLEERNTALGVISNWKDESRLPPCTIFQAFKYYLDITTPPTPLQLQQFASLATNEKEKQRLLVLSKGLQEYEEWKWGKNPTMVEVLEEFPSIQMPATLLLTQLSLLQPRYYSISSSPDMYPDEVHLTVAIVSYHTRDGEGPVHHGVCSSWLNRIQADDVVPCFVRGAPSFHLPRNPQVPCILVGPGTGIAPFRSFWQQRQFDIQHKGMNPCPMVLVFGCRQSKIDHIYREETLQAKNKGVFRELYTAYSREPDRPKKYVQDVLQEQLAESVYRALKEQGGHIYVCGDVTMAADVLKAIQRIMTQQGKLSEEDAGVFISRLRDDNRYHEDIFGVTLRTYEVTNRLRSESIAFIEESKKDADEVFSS
Sequence of Nitric oxide synthase, inducible (Rattus norvegicus) (Q06518 whole entry): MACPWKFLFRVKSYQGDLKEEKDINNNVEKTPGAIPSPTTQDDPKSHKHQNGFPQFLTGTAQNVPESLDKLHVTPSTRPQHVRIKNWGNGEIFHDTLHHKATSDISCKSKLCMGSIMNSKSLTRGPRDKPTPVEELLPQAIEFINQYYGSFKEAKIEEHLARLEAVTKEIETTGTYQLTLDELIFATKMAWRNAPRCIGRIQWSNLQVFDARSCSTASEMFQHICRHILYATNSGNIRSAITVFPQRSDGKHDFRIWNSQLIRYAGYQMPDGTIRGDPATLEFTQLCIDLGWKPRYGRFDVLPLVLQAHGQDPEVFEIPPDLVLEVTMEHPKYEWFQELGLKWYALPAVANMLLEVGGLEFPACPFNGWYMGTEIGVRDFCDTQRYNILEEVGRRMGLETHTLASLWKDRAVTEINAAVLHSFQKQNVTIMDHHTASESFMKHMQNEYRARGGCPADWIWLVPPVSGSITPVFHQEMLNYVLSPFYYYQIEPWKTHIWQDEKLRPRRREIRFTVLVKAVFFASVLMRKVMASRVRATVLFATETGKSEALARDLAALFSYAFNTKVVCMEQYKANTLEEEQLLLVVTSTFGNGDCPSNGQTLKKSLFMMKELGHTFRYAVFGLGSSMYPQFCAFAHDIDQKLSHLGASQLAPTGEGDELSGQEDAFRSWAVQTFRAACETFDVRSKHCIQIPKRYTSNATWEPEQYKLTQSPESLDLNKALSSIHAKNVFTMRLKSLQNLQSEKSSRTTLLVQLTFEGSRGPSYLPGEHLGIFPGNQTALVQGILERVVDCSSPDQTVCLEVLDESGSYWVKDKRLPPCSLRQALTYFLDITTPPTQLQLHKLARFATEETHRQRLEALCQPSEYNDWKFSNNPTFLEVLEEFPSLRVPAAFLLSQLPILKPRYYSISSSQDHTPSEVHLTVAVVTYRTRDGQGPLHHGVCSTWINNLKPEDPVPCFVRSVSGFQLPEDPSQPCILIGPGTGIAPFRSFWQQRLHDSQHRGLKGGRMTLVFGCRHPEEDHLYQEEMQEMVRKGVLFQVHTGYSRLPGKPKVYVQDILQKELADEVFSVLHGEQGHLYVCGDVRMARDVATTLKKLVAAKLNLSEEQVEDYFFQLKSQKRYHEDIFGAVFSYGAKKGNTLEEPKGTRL
Sequence of Nitric oxide synthase 1 (Mus musculus) (Q9Z0J4 whole entry): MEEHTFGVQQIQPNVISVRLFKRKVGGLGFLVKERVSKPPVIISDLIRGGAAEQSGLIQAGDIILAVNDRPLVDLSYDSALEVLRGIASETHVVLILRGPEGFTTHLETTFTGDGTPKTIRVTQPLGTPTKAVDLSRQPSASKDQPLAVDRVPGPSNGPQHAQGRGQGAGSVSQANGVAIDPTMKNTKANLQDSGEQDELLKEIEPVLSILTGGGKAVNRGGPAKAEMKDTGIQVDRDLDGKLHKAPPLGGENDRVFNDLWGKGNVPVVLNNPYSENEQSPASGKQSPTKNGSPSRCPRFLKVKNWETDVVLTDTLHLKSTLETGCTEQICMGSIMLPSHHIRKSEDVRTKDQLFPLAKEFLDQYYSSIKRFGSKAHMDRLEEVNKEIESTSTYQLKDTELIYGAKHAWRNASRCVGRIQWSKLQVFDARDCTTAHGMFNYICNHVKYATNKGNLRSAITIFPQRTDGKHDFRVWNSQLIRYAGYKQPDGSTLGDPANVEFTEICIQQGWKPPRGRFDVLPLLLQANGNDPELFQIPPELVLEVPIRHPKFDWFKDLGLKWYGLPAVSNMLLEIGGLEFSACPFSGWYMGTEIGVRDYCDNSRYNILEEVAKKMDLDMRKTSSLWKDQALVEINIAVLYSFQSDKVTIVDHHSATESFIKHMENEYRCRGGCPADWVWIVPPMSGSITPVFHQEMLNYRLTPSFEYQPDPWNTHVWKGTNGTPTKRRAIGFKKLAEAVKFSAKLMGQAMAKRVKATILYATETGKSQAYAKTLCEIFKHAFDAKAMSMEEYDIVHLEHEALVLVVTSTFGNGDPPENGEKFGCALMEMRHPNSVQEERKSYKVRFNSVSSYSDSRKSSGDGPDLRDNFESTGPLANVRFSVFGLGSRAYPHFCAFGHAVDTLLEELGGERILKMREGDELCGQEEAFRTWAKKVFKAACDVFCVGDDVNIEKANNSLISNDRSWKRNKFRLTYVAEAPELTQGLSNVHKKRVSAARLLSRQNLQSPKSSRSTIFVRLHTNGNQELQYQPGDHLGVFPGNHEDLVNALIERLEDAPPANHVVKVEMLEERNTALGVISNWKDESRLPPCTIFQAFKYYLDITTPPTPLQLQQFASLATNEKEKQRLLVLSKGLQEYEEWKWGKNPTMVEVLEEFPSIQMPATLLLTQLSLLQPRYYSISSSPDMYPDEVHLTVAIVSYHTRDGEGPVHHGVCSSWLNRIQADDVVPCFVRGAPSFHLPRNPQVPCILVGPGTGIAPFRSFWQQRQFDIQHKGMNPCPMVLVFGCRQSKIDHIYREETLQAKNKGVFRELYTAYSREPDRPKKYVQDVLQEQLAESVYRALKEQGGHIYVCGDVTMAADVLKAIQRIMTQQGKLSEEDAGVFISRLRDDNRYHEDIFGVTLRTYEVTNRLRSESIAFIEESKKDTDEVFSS

For `Nc1ccccc1-c1ccc(C(=O)NC2CC2)[nH]1`, the inhibition (commonly the change of the read-out against control, counted positive when it falls) is -1.1% in test [1] and 2.92% in test [2]. For the same molecule, in test [3], the result was inactive.

In the case of `CNC(=O)c1ccc(-c2ccccc2N)[nH]1`, in test [1], the inhibition turned out to be 32.7%. In addition, the Activity was determined as 7.46 pmol/min in test [4], 5.78 pmol/min in test [5], 9.95 pmol/min in test [6] and 65.5 pmol/min in test [7]. The outcome in test [3] was inactive.

For the molecule `CCNC(=O)c1ccc(-c2cc(Cl)ccc2N)[nH]1`, the inhibition in test [1] was determined as 2.8%; in test [2] it was 33.4%. The outcome in test [3] was inactive.

Consider `Nc1ccccc1-c1ccc(C(=O)NC2CCCCC2)[nH]1`, for which the inhibition came to 17.2% in test [1] and 13.4% in test [2]. In addition, the outcome in test [3] was inactive.

Consider `NC(=O)c1ccc(-c2cc(Cl)ccc2N)[nH]1`, for which the inhibition in test [1] came to 5.34%; in test [2] it was 34.5%. The outcome in test [3] was inactive.

With `CCCNC(=O)c1ccc(-c2cc(OC)ccc2N)[nH]1`, the inhibition in test [1] stood at 6.78%; in test [2] it was 43.5%. The result in test [3] was inactive.

Regarding `COc1ccc(N)c(-c2ccc(C(=O)NC3CCCC3)[nH]2)c1`, the values for the inhibition in test [1] and in test [2] were 26.2% and 15.3%, respectively. Also, in test [3], the outcome was inactive.

Turning to `Nc1ccccc1-c1ccc(C(=O)NC2CCCC2)[nH]1`, the inhibition was 52.8% in test [1] and 5.36% in test [2]. In addition, the Activity in test [4] was found to be 9.45 pmol/min; in test [5], 6.53 pmol/min; in test [6], 14.1 pmol/min; in test [7] it was 74.3 pmol/min. In test [3], the outcome was inactive.

Turning to `Nc1ccccc1-c1ccc(C(=O)NC2CCC2)[nH]1`, the inhibition turned out to be 20.1% in test [1] and 8.44% in test [2]. Moreover, the outcome in test [3] was inactive.

For the molecule `CNC(=O)c1ccc(-c2cc(OC)ccc2N)[nH]1`, the inhibition in test [1] came out at 26.2%. The result in test [3] was inactive.

Take `Nc1ccccc1-c1ccc(C(=O)NCc2ccccc2)[nH]1`: the inhibition in test [1] was 28.1%; in test [2], 7.52%. In addition, the outcome in test [3] was inactive.

In the case of `COc1ccc(N)c(C(=O)CCNC(C)=O)c1`, the inhibition entry in test [8] was “Dose-dependent effect”.

As to `CCCNC(=O)c1ccc(-c2ccccc2N)[nH]1`, the inhibition in test [1] stood at 13.2%. In addition, the outcome in test [3] was inactive.

In the case of `CN1CC=C(c2ccccc2)CC1`, the Activity in test [4] came to 43.8 pmol/min; in test [5], 29.4 pmol/min; in test [6] it was 25.9 pmol/min; in test [7], 83.7 pmol/min.

For the molecule `CCCCNC(=O)c1ccc(-c2ccccc2N)[nH]1`, the inhibition in test [1] was 7.53%; in test [2], -0.01%. Besides, in test [3], the result was inactive.

Take `Cn1c(C(N)=O)ccc1-c1ccccc1N`: the inhibition in test [1] was determined as 16%; in test [2] it was 9.56%. In addition, the result in test [3] was inactive.

As for `NC(=O)c1ccc(-c2ccccc2N)[nH]1`, the inhibition in test [1] came to 3.07%; in test [2], 15%. Also, in test [3], the outcome was inactive.

For `COc1ccc(N)c(-c2ccc(C(=O)NCc3ccccc3)[nH]2)c1`, the inhibition in test [1] was determined as 22.4%; in test [2], 8.89%. In addition, the outcome in test [3] was inactive.

On to `COc1ccc(N)c(-c2ccc(C(=O)NC3CC3)[nH]2)c1`, for which the inhibition came to 21.4% in test [1] and 32.5% in test [2]. In test [3], the result was inactive.

With `CNC(=O)c1ccc(-c2cc(Cl)ccc2N)[nH]1`, the inhibition was 1.27% in test [1] and 17.1% in test [2]. In addition, in test [3], the result was inactive.

Turning to `COc1ccc2[nH]cc(CCNC(C)=O)c2c1`, the inhibition entry in test [8] was “Dose-dependent effect”. The Activity amounted to 23.6 pmol/min in test [4], 19 pmol/min in test [5], 13.8 pmol/min in test [6] and 19.9 pmol/min in test [7].

On to `Nc1ccc(Cl)cc1-c1ccc(C(=O)NC2CC2)[nH]1`, for which the inhibition in test [1] came out at 7.2%; in test [2], 48.1%. Moreover, the outcome in test [3] was inactive.

In the case of `COc1ccc(N)c(-c2ccc(C(N)=O)[nH]2)c1`, the inhibition in test [1] is 8.95%. In addition, the outcome in test [3] was inactive.

For `COc1ccc(N)c(C(=O)CC(NC(C)=O)C(=O)O)c1` (stereo unspecified), in test [8], the inhibition entry is “Dose-dependent effect”.

As to `CCCCNC(=O)c1ccc(-c2cc(Cl)ccc2N)[nH]1`, the inhibition stood at 3.33% in test [1] and 36.5% in test [2]. The outcome in test [3] was inactive.

Turning to `CCNC(=O)c1ccc(-c2ccccc2N)[nH]1`, the inhibition turned out to be 20.5% in test [1] and 4.15% in test [2]. The outcome in test [3] was inactive.
